The source made the active and inactive calls. The calls are words filed in the database; no cut-off is given here.
Assays:
[1] = Drug uptake in human HK-2 cells incubated for 2 to 6 hrs by inversed fluorescence microscope analysis; type: ADME, cell-based; conditions: time 2-6 hrs
Method in brief: (§1)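 HK-2 cells with or without LPS treatment incubated with compound for 2.0 and 6.0 h; uptake imaged by fluorescence microscopy; flow cytometry at 2.0 h.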

[2] = Drug distribution in kidney of Balb/c mouse model assessed as increase in CUR level at 4 mg/kg, iv after 2 hrs of administration by IVIS Lumina III analysis; type: ADME, organism-based; conditions: in vivo
Method in brief: (§2)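 Normal or AKI mice given intravenous dose (CUR, 4 mg/kg); heart, lung, liver, spleen and kidney imaged ex vivo 2 h later on IVIS Lumina III; tissue distribution as mean ± SD, n = 6.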

[3] = Drug distribution in kidney of acute kidney injured Balb/c mouse model assessed as increase in CUR level at 4 mg/kg, iv after 2 hrs of administration by IVIS Lumina III analysis; type: ADME, organism-based; conditions: in vivo; method in brief: as §2
HK-2 [4] = assay: Antioxidant activity in human HK-2 cells assessed as reduction in LPS induced intracellular nitrotyrosine expression level pretreated with LPS for 24 hr followed by compound addition incubated for 2 hr by fluorescence imaging based assay; type: functional, cell-based
Mus musculus [5] = assay: Antioxidant activity against LPS-induced acute kidney injured Balb/c mouse mitochondrial fraction of kidney assessed as reduction of H2O2 generation at 4 mg/kg,iv by Amplex Red dye Hydrogen Peroxide assay; type: functional, organism-based; conditions: Mitochondria
Method in brief: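 Mitochondria isolated intact from renal tissue of LPS-induced AKI mice; H₂O₂ production measured with Amplex Red H₂O₂/peroxidase detection kit after treatment at CUR 4 mg/kg; n = 6.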

HK-2 [6] = assay: Induction of apoptosis in LPS-induced HK-2 cells assessed as inhibition of cleaved caspase-3 protein expression pretreated with LPS followed by compound addition incubated for 24 hrs by immunoblotting analysis; type: functional, cell-based; conditions: Homo sapiens
Method in brief: (§3)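 LPS-treated HK-2 cells; cytochrome c in mitochondrial and cytosolic fractions, cleaved caspase-9 and cleaved caspase-3 detected by immunoblot, normalised to β-actin; mean ± SD, n = 3.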

HK-2 [7] = assay: Induction of apoptosis in LPS-induced human HK-2 cells assessed as inhibition of cytochrome c protein expression pretreated with LPS followed by compound addition incubated for 24 hrs by immunoblotting analysis; type: functional, cell-based; method in brief: as §3
[8] = Drug uptake in human HK-2 cells assessed as increase in fluorescence intensity pretreated with LPS for 12 hrs followed by compound addition incubated for 6 hrs by mitotracker red based inverted microscopic analysis; type: ADME, cell-based; conditions: hk-2, 6 h
Method in brief: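 HK-2 cells co-stained with MitoTracker Red; mitochondrial colocalization of compound imaged by fluorescence microscopy; free CUR as control.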

Kidney [9] = assay: Nephroprotective activity against acute kidney injured Balb/c mouse kidney assessed as decrease in swollen tubular epithelial cells at 4 mg/kg,iv by H and E staining based assay; type: functional, organism-based
Method in brief: (§4)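 Renal tissue of AKI mice stained with H&E and examined by optical microscopy for tubular epithelial swelling, vacuolar degeneration and brush border loss; treatment at CUR 4 mg/kg.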

Kidney [10] = assay: Anti-inflammatory activity against LPS-induced acute kidney injured Balb/c mouse model assessed as reduction in kidney TNF alpha level at 4 mg/kg,iv by ELISA; type: functional, organism-based
Method in brief: (§5)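 TNF-α and IL-6 measured by ELISA in renal tissue of LPS-induced AKI mice after CUR-based treatment (CUR, 4 mg/kg); n = 6.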

Kidney [11] = assay: Anti-inflammatory activity against LPS-induced acute kidney injured Balb/c mouse model assessed as reduction in kidney IL-6 level at 4 mg/kg,iv by ELISA; type: functional, organism-based; method in brief: as §5
Kidney [12] = assay: Nephroprotective activity against acute kidney injured Balb/c mouse kidney assessed as decrease in vacuolar degeneration at 4 mg/kg,iv by H and E staining based assay; type: functional, organism-based; method in brief: as §4
Mus musculus [13] = assay: Nephroprotective activity against LPS-induced acute kidney injured Balb/c mouse model assessed as reduction in serum creatinine level at 4 mg/kg,iv by automatic biochemical analysis; type: functional, organism-based
Method in brief: (§6)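 Scr and BUN measured on automatic biochemical analyzer 24 h after administration (CUR, 4 mg/kg) to LPS-induced AKI mice; n = 6.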

HK-2 [14] = assay: Induction of apoptosis in LPS-induced HK-2 cells assessed as inhibition of cleaved caspase-9 protein expression pretreated with LPS followed by compound addition incubated for 24 hrs by immunoblotting analysis; type: functional, cell-based; conditions: Homo sapiens; method in brief: as §3
Kidney [15] = assay: Antioxidant activity against acute kidney injured Balb/c mouse kidney assessed as reduction of nitrotyrosine expression at 4 mg/kg,iv by immunohistochemistry analysis; type: functional, organism-based
Method in brief: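 Renal sections from AKI mice stained by immunohistochemistry for nitrotyrosine after treatment at CUR 4 mg/kg; scale bar 50 μm.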

[16] = Drug uptake in LPS stimulated human HK-2 cells pretreated with LPS for 12 hrs followed by compound addition incubated for 2 to 6 hrs by flow cytometry method; type: ADME, cell-based; conditions: time 2-6 hrs; method in brief: as §1
HK-2 [17] = assay: Antioxidant activity in human HK-2 cells assessed as reduction in LPS induced mitochondrial reactive oxygen species generation at 7.16 ug/ml pretreated with LPS for 24 hr followed by compound addition incubated for 2 hr by MitoSOX staining based inverted fluorescent microscopic analysis; type: functional, cell-based; conditions: dose 7.16 µg/ml
Method in brief: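 LPS-treated HK-2 cells exposed to test agent (7.16 μg/mL); mitochondrial superoxide visualised with MitoSOX Red indicator by fluorescence imaging.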

Kidney [18] = assay: Antioxidant activity against LPS-induced acute kidney injured Balb/c mouse model assessed as increase in kidney GSH level at 4 mg/kg,iv; type: functional, organism-based
Method in brief: (§7)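 SOD, GSH and MDA levels determined in renal tissue of LPS-induced AKI mice after treatment at CUR 4 mg/kg; n = 6.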

[19] = Drug uptake in LPS stimulated human HK-2 cells pretreated with LPS for 12 hrs followed by compound addition incubated for 2 to 6 hrs by inversed fluorescence microscope analysis; type: ADME, cell-based; conditions: time 2-6 hrs; method in brief: as §1
Kidney [20] = assay: Antioxidant activity against LPS-induced acute kidney injured Balb/c mouse model assessed as increase in kidney superoxide dismutase level at 4 mg/kg,iv; type: functional, organism-based; method in brief: as §7
[21] = Drug uptake in LPS induced inflammation in human HK-2 cells assessed as decrease internalization in presence of Ser pretreated with LPS for 6 hr followed by compound addition incubated for 2 hr by flow cytometry; conditions: hk-2, 2 h
Mus musculus [22] = assay: Nephroprotective activity against LPS-induced acute kidney injured Balb/c mouse model assessed as reduction in blood urea nitrogen level at 4 mg/kg,iv by automatic biochemical analysis; type: functional, organism-based; method in brief: as §6
Kidney [23] = assay: Nephroprotective activity against acute kidney injured Balb/c mouse kidney assessed as decrease in disappeared and expanded tubular border brush at 4 mg/kg,iv by H and E staining based assay; type: functional, organism-based; method in brief: as §4
HK-2 [24] = assay: Induction of apoptosis in LPS-induced HK-2 cells assessed as increase in mitochondrial cytochrome C protein expression pretreated with LPS followed by compound addition incubated for 24 hrs by immunoblotting analysis; type: functional, cell-based; conditions: Homo sapiens; method in brief: as §3
[25] = Drug distribution in kidney of acute kidney injured Balb/c mouse model assessed as KIM1 receptor mediated endocytosis at 4 mg/kg, iv by fluorescence imaging based assay; type: ADME, organism-based; conditions: in vivo
Method in brief: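 Renal tissue of AKI mice examined by fluorescence imaging for colocalization of compound (green) with immunostained KIM-1 receptor (red); free CUR as control.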

Kidney [26] = assay: Antioxidant activity against LPS-induced acute kidney injured Balb/c mouse model assessed as reduction of increased MDA level at 4 mg/kg,iv; type: functional, organism-based; method in brief: as §7
HK-2 [27] = assay: Nephroprotective activity against LPS induced human HK-2 cells assessed as increase in cell viability at 3 ug/ml incubated for 24 hrs by MTT assay relative to control; type: functional; conditions: dose 3 µg/ml
Method in brief: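 HK-2 cells exposed to 15 μg/mL LPS for 24 h; viability assessed by MTT assay; n = 6.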

- Drug uptake [1]: Not Active
- Drug uptake [2]: Not Active
- Drug uptake [8]: Active
- Drug uptake [16]: Active
- Drug uptake [19]: Active
- Drug uptake [21]: Active
SMILES: COc1cc(/C=C/C(=O)CC(=O)/C=C/c2ccc(OC(=O)C(N)CO)c(OC)c2)ccc1OC(=O)CCCC[P+](c1ccccc1)(c1ccccc1)c1ccccc1.[Br-] (configuration not stated)
- Drug uptake [3]: Active
- Activity (HK-2 [4]): Active
- Activity (Mus musculus [5]): Active
- Activity (HK-2 [6]): Active
- Activity (HK-2 [7]): Active
- Activity (Kidney [9]): Active
- Activity (Kidney [10]): Active
- Activity (Kidney [11]): Active
- Activity (Kidney [12]): Active
- Activity (Mus musculus [13]): Active
- Activity (HK-2 [14]): Active
- Activity (Kidney [15]): Active
- Activity (HK-2 [17]): Active
- Activity (Kidney [18]): Active
- Activity (Kidney [20]): Active
- Activity (Mus musculus [22]): Active
- Activity (Kidney [23]): Active
- Activity (HK-2 [24]): Active
- Drug uptake [25]: Active
- Activity (Kidney [26]): Active
- Activity (HK-2 [27]): 40%

From ChEMBL document CHEMBL5046320, “A Stepwise Targeting Curcumin Derivative, Ser@TPP@CUR, for Acute Kidney Injury” (ACS Med Chem Lett, 2022)
